# Screening data (PubChem BioAssay)
# Hits are enriched below; roughly 4.4% of the tested compounds scored in any of these assays.
# MsrA inh – bovine MsrA inhibition. purified bovine MsrA, absorbance read-out. inhibition, % at 15.5 µM. 0.75% of 360,000 active. AID 651718; in the data active = inhibition above about 4.5%;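 also: 0% = vehicle wells with enzyme and 100% = reference inhibitor wells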
# AHR activator – activators of human aryl hydrocarbon receptor. P35869. AHR-responsive luciferase reporter cells, luminescence. activation, % at 5 µM. 2.5% of 320,000 active. AID 2796; in the data active = activation above about 47%;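 also: 0% = vehicle wells and 100% = reference agonist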
# bovine MsrA act – activators of bovine methionine sulfoxide reductase A; activation, % at 10.6 µM; purified bovine MsrA, absorbance read-out; 0.3% of 360,000 active; AID 602163; in the data active = activation above about 7.5%;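 also: 0% = vehicle and 100% = reference activator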
# AI-2 QS mod – modulates the Vibrio harveyi AI-2 quorum sensing system. 0.4% of 300,000 active. activity change, % at 7.5 µM. AID 2094. Vibrio harveyi JMH597 AI-2 luminescence/OD600 ratio, 9 h; stronger effect = lower value; strain lacks LuxN and CqsS sensors; 0 = neutral-control median; in the data active = activity change below about -75%, passing the limit was not always enough;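 also: luminescence divided by OD600 gain over 9 h not by final OD600 alone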
# m5-HT2A agonist – mouse HTR2A agonism via beta-arrestin recruitment | P35363 | CHO-K1 mHTR2A beta-arrestin complementation, luminescence; percent of 30 µM serotonin response | activation, % at 7.6 µM | 0.66% of 360,000 active | AID 624169;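 active = activation above a run cutoff, the mean activation of all tested compounds plus 3 SD, cut at about 14% in these data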;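 also: 0% = plate median of compound wells and 100% = 30 µM serotonin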
# TbMetRS inhib – blocks T. brucei methionyl-tRNA synthetase activity. purified T. brucei MetRS, ATP depletion, Kinase-Glo luminescence. 0.4% of 360,000 active. inhibition, % at 11.9 µM. AID 624268;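 active = inhibition above a per-plate cutoff of the control wells' mean inhibition plus 3 SD, cut at about 5.5% in these data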;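 also: 0% = DMSO wells median and 100% = median of wells with control inhibitor compound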
#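 Dosing: 11.9 µM single point; system: parasite MetRS enzyme; technique: luminescence of leftover ATP; times: 15 min enzyme-compound preincubation, 2 h reaction, 10 min detection, 25 °C; replicates: each compound tested once; read-out basis: percent inhibition relative to median high and low control wells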
# AHR act confirm – human AHR activation, confirmation; shares compounds with AHR activator; human cells, AHR-responsive luciferase reporter, luminescence; activation, % at 9 µM; 87% of 2,300 active; AID 2845; in the data active = activation above about 49%;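 also: HepG2 hepatoma cells carrying a DRE-driven firefly luciferase reporter; 0% = vehicle wells and 100% = reference agonist wells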
# PXR act counter – PXR activation, counter-screen for AHR activators | shares compounds with AHR activator | cell-based PXR reporter, luciferase luminescence | activation, % at 11.6 µM | 88% of 2,300 active; in the data active = activation above about 11%;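 also: human hepatoma DPX-2 cells expressing full-length human PXR; 0% = DMSO and 100% = reference agonist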
# * marks the source's active call; other numbers are inactive results; . = not tested or not shown.
SMILES,MsrA inh,AHR activator,bovine MsrA act,AI-2 QS mod,m5-HT2A agonist,TbMetRS inhib,AHR act confirm,PXR act counter
COc1ccc2[nH]c(=O)c(CN(Cc3ccco3)Cc3nnnn3Cc3ccccc3)cc2c1,3,0,0,13,4,1,.,.
Cc1ccc(C(=O)OC(C)C(=O)NC2CCCCC2C)cc1S(=O)(=O)N1CCCCC1 (stereo not drawn),-1,3,-1,4,2,0,.,.
COc1ccccc1N(CC(=O)Nc1ccc2c(c1)OCO2)S(=O)(=O)c1ccccc1,-1,98*,-1,6,2,0,97*,187*
Nc1ccn([C@@H]2O[C@H](C(=O)N3CCN(C(=O)N4CCCCC4)CC3)[C@@H](O)[C@H]2O)c(=O)n1,0,.,.,.,.,.,.,.
N#Cc1c(N)nc(N)nc1Nc1ccc(Br)cc1,1,83*,6,-4,-5,1,72*,17*
CC(=O)c1c(C)nc(-c2ccc(Cl)cc2)nc1N=CN(C)C,1,90*,-7,0,3,-1,98*,35*
COC(=O)C1=C(C)N(Cc2ccccc2C(F)(F)F)C(=NCC2CC2)NC1CCc1ccccc1 (stereo not drawn),-1,.,.,.,.,.,.,.
CC(=O)Nc1ccc2nc(NC(=O)c3ccco3)sc2c1,3,119*,-13,16,2,-2,66*,18*
O=C(Nc1ccccc1N1CCN(C(=O)c2ccc(Cl)cc2)CC1)c1cccc([N+](=O)[O-])c1,0,127*,-2,18,4,0,102*,87*
Cc1cccc(NC(=S)NCc2ccc3c(c2)OCO3)c1,1,4,0,-10,2,0,.,.
Cn1ncc(Cl)c1C(=O)Nc1ccc2c(c1)OCO2,0,123*,-5,20,-3,0,117*,13*
O=C(N[C@H](C(=O)N1CCC[C@H]1C(=O)NC1CCCC1)C1CCCCC1)C1CCCC1,-1,.,.,.,.,.,.,.
Fc1ccc2cnc(-c3cccnc3)cc2c1,1,89*,-2,.,-9,0,87*,26*
COc1ccccc1-c1sc2cc3c(cc2c1C#Cc1ccccn1)OCO3,0,104*,-2,.,-4,0,116*,176*
Cc1cc2oc(C(=O)NCc3ccncc3)c(C)c2cc1C,1,89*,1,17,0,0,50*,28*
CCc1c(C)nc(SCC(N)=O)c(C#N)c1C,-1,-2,-4,2,-1,0,.,.
N=c1n(N)c2ccccc2n1CC(=O)c1ccc(Br)cc1,-1,83*,-3,-2,-9,5,86*,10
CSc1ccccc1NC(=O)CN(C)CC(=O)NCC(=O)Nc1ccc(F)cc1,0,4,-7,18,-3,-1,.,.
O=C(CSc1nc2ccccc2c2nc3ccccc3n12)NCc1ccco1,2,80*,-1,50,0,0,50*,48*
COc1cccc(C(=O)N[C@H](C(=O)N2CCC[C@H]2C(=O)NCCc2ccccc2Cl)C2CCCCC2)c1,1,.,.,.,.,.,.,.
CC(C)(Cc1ccccc1)/[N+]([O-])=C\c1ccc(C(F)(F)F)cc1,0,6,0,3,0,0,.,.
Cn1c(=O)n(CCc2ccccc2)c(=O)c2c1nc1n2CCCN1Cc1ccccc1,1,119*,1,30,3,-1,83*,150*
COc1ccc(OC)c(C(C)NC(=O)C(C)n2cc([N+](=O)[O-])cn2)c1 (stereo not drawn),0,-1,-1,.,-1,0,.,.
c1cnc2c(OCc3nc4ccccc4[nH]3)cccc2c1,0,110*,-1,43,-4,4,149*,110*
Cc1ccc(O)c(-n2nc3ccccc3n2)c1,2,4,-8,15,2,-1,.,.
O=C(Nc1ccccc1)c1cc2ccccc2o1,-1,93*,-2,20,-5,-2,68*,21*
Cc1ccc2oc(-c3cccc(N)c3)nc2c1,0,110*,-3,12,0,-1,107*,10*
